Experimental data reported in ChEMBL document CHEMBL1250520, “Antitumor agents. 280. Multidrug resistance-selective desmosdumotin B analogues” (2010).
Calls of active or inactive are those of the source. The calls are words filed in the database; no cut-off is given here.

Assays:
[1] = Anticancer activity against human Hep3B cells after 3 days by SRB assay; type: functional, Hep 3B2; conditions: 72 h
[2] = Anticancer activity against vincristine-resistant human Hep3B cells after 3 days by SRB assay; type: functional, Hep 3B2; conditions: 72 h
KB = assay: Anticancer activity against human KB cells after 3 days by SRB assay; type: functional; conditions: 72 h, read-out: ED50 (the source's name)
Summary of the method: (§1)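 Cells seeded at 1500–7500 per well, compounds added from DMSO-diluted stock, grown 3 days in RPMI-1640 with 25mM HEPES, 0.25% sodium bicarbonate, 10% FBS and kanamycin. Attached cells fixed in cold 50% TCA, stained with 0.4% sulforhodamine B, absorbance read at 562 nm after dye solubilization. ED50 is the 50% growth-reduction concentration, averaged from at least three independent determinations.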

[3] = Anticancer activity against human KBVIN cells after 3 days by SRB assay; type: functional; conditions: 72 h, read-out: ED50 (the source's name); summary of the method: as §1
[4] = Selectivity ratio of ED50 for human KB cells to ED50 for human KBVIN cells; type: functional
Summary of the method: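 Ratio of KB ED50 to KB-VIN ED50. Both values come from a 3-day sulforhodamine B assay with absorbance read at 562 nm. Cells were seeded at 1500–7500 per well and dosed from DMSO-diluted stock. Each ED50 is the mean of at least three independent determinations.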

Hep 3B2 = assay: Selectivity ratio of GI50 for human Hep3B cells to ED50 vincristine-resistant Hep3B cells; type: functional
KBVIN [5] = assay: Inhibition of Pgp efflux pump in human KBVIN cells by calcein AM assay; type: cell-based
Summary of the method: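 KB-VIN cells, 10,000 per well, were grown 24 h in RPMI-1640 with 5% FBS. They were preincubated with compounds for 30 min at 37°C, then given fresh medium with 1 µM calcein-AM plus compounds for 30 min at 37°C in the dark. After cold PBS wash and hypotonic Tris-HCl lysis, fluorescence was read at Ex 494/Em 517 nm. Data pooled from two or more independent experiments.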

KBVIN [6] = assay: Induction of apoptosis in human KBVIN cells assessed as DNA fragmentation after 1 days by ELISA; type: functional, cell-based
Summary of the method: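 Apoptosis in KB-VIN cells, including co-treatment with verapamil, read out by a Cell Death Detection ELISA PLUS kit.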

EC50 (KB) [µM] | SMILES | GI50 [1] [µM] | GI50 [2] [µM] | EC50 [3] [µM] | Ratio ED50 [4] | RatioGI50 (Hep 3B2) | inhibition (KBVIN [5]) | Activity (KBVIN [6])
39.2 | CCC1=C(O)c2c(oc(-c3ccc(C)cc3)cc2=O)C(CC)(CC)C1=O [6,8,8-TRIETHYL-4-METHYL DESMOSDUMOTIN B] | 7.31 | 0.35 | 0.08 | 460 | 21 | Active | 
21.9 | CCC1=C(O)c2c(oc(-c3ccc(CC)cc3)cc2=O)C(CC)(CC)C1=O [6,8,8-TRIETHYL-4-ETHYL DESMOSDUMOTIN B] | 6.09 | 0.72 | 0.07 | 320 | 8.5 | Active | 
> 237 | CCC1=C(O)c2c(oc(-c3ccccc3)cc2=O)C(CC)(CC)C1=O [6,8,8-TRIETHYL DESMOSDUMOTIN B] | 47.6 | 1.57 | 1.07 | >221 | 30 | inactive | Active
36.5 | CCC1=C(O)c2c(oc(-c3ccc(OC(F)(F)F)cc3)cc2=O)C(CC)(CC)C1=O |  |  | 9.95 | 4 |  |  | 

Further lines, the molecule ahead of its results:

SMILES | EC50 (KB) [µM] | GI50 [1] [µM] | GI50 [2] [µM] | EC50 [3] [µM] | Ratio ED50 [4] | RatioGI50 (Hep 3B2) | inhibition (KBVIN [5]) | Activity (KBVIN [6])
CC(=O)O[C@H]1C(=O)[C@@]2(C)[C@H]([C@H](OC(=O)c3ccccc3)[C@]3(O)C[C@H](OC(=O)[C@H](O)[C@@H](NC(=O)c4ccccc4)c4ccccc4)C(C)=C1C3(C)C)[C@]1(OC(C)=O)CO[C@@H]1C[C@@H]2O [PACLITAXEL] |  | 0.0004 | 16.2 |  |  |  |  | 
CC[C@]1(O)C[C@H]2CN(CCc3c([nH]c4ccccc34)[C@@](C(=O)OC)(c3cc4c(cc3OC)N(C=O)[C@H]3[C@@](O)(C(=O)OC)[C@H](OC(C)=O)[C@]5(CC)C=CCN6CC[C@]43[C@@H]65)C2)C1 [VINCRISTINE] |  | 0.0029 | 6.86 |  |  |  |  | 
CCC1=C(O)c2c(oc(-c3ccc(CBr)cc3)cc2=O)C(CC)(CC)C1=O | > 46.5 |  |  | 27.9 | >2 |  |  | 
CCC1=C(O)c2c(oc(-c3ccc(OC)cc3C)cc2=O)C(CC)(CC)C1=O | 20.9 |  |  | 2.62 | 8 |  |  | 
CCC1=C(O)c2c(oc(-c3ccc(C)c(F)c3)cc2=O)C(CC)(CC)C1=O | 28.1 |  |  | 2.95 | 10 |  |  | 
